Where “and” joins values, the source holds several entries; their conditions need not be identical. Equal values may be shown once.
Tests used:
Type in all cases: physicochemical
[1] = Absorption spectroscopy of bacteriochlorins; conditions: for Bmax abs / IQy/IB / Qy abs / Qy abs fwhm / ∑Qy/∑B: room temperature; for bathochromic shift in the Qy band relative to that for B2: in DMF or water
[2] = Fluorescence emission spectroscopy of bacteriochlorins; conditions: for Qy em / Qy em fwhm: room temperature
How it was run: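 Absorption and fluorescence spectra were recorded at room temperature in DMF and in […] water (one analogue in DMSO). The Qy/B ratio is the ratio of integrated Qy to integrated B absorption intensity. The Stokes shift is the Qy fluorescence maximum minus the Qy absorption peak.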

[3] = Excited-state photophysical properties; conditions: for Φf (fluorescence quantum yield) / Φisc (intersystem crossing yield) / τS (lifetime of lowest singlet excited state) / kf^−1 / kic^−1 / kisc^−1 / Φic (internal conversion yield): room temperature; for kf^−1 / kic^−1 / kisc^−1: kx = Φx/τS; for Φic (internal conversion yield): Φic = 1 - Φf - Φisc
[4] = Water solubility / aggregation by absorption versus concentration in water; conditions: neat deionized water, 1000-fold concentration range (∼200–700 µM to ∼0.20–0.70 µM)
How it was run: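 Absorption spectra were taken in neat deionized water over a ~1000-fold concentration range (~200–700 µM to ~0.20–0.70 µM). Pathlength was changed reciprocally ([…]), and spectra were normalized at the Qy band. Concentration was calculated from absorbance in the 1-cm cuvette assuming ε(Qy) = 120,000 M−1cm−1.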

Row | Substance | Bmax abs ([1]; DMF) [nm] | IQy/IB ([1]; DMF) | Qy abs ([1]; DMF) [nm] | Qy abs fwhm ([1]; DMF) [nm] | ∑Qy/∑B ([1]; DMF) | Bmax abs ([1]; water with 5% DMF as cosolvent) [nm] | IQy/IB ([1]; water with 5% DMF as cosolvent) | Qy abs ([1]; water with 5% DMF as cosolvent) [nm] | Qy abs fwhm ([1]; water with 5% DMF as cosolvent) [nm] | ∑Qy/∑B ([1]; water with 5% DMF as cosolvent) | Qy em ([2]; DMF) [nm] | Qy em fwhm ([2]; DMF) [nm] | Qy em ([2]; water with 5% DMF as cosolvent) [nm] | Qy em fwhm ([2]; water with 5% DMF as cosolvent) [nm] | Φf (fluorescence quantum yield) ([3]; DMF) | Φisc (intersystem crossing yield) ([3]; DMF) | τS (lifetime of lowest singlet excited state) ([3]; DMF) | kf^−1 ([3]; DMF) [ns] | kic^−1 ([3]; DMF) [ns] | kisc^−1 ([3]; DMF) [ns] | other results
1 | 2,12-Bis[3,5-bis(3,6,9,12,15,18,21,24-octaoxahexacosanyl-26-amidomethyl)phenyl]-15^2-N-(3-carboxypropyl)-3-methoxycarbonyl-5-methoxy-8,8,18,18-tetramethylbacteriochlorin-13,15-dicarboimide [B5] | 375 | 0.78 | 808 | 32 | 0.50 | 376 | 0.50 | 819 | 36 | 0.38 | 819 | 35 | 834 | 44 | 0.13 | 0.29 | 1.7 ns and 1.70 ns | 13 | 3 | 6 | bathochromic shift of the Qy absorption band compared to B4 and II ([1]; DMF and water): ~50 nm; (Stokes) shift of Qy fluorescence maximum from Qy absorption peak ([2]; DMF): 11 nm; (Stokes) shift of Qy fluorescence maximum from Qy absorption peak ([2]; water): 15 nm; difference in kf between the two media (DMF and water) ([3]; DMF versus water): 6.5 fold; Φic (internal conversion yield) ([3]; DMF): 0.58; reduction of Φf in water vs DMF [3]: 87%; Φf (fluorescence quantum yield) ([3]; water with 5% DMF as cosolvent): 0.017; Φisc (intersystem crossing yield) ([3]; water with 5% DMF as cosolvent): 0.08; τS (lifetime of lowest singlet excited state) ([3]; water with 5% DMF as cosolvent): 1.4 ns and 1.40 ns; kf^−1 ([3]; water with 5% DMF as cosolvent): 84 ns; kic^−1 ([3]; water with 5% DMF as cosolvent): 2 ns; kisc^−1 ([3]; water with 5% DMF as cosolvent): 18 ns; Φic (internal conversion yield) ([3]; water with 5% DMF as cosolvent): 0.90; aggregation in water from absorption versus concentration [4]: obvious band broadening indicating some degree of aggregation
2 | 2,12-Bis[3,5-bis(11-methoxy-3,6,9-trioxaundecylamidomethyl)phenyl]-15-(7-carboxy-1-heptyl)-3,13-dimethoxycarbonyl-5-methoxy-8,8,18,18-tetramethylbacteriochlorin [B4] | 377 | 0.63 | 754 | 30 | 0.55 | 368 | 0.62 | 753 | 32 | 0.52 | 760 | 31 | 759 | 33 | 0.12 | 0.33 | 3.46 ns | 28 | 6 | 10 | bathochromic shift in the Qy band relative to that for B2 [1]: ~28 nm; Φic (internal conversion yield) ([3]; DMF): 0.55; reduction of Φf in water vs DMF [3]: 71%; Φf (fluorescence quantum yield) ([3]; water with 5% DMF as cosolvent): 0.035; Φisc (intersystem crossing yield) ([3]; water with 5% DMF as cosolvent): 0.31; τS (lifetime of lowest singlet excited state) ([3]; water with 5% DMF as cosolvent): 3.21 ns; kf^−1 ([3]; water with 5% DMF as cosolvent): 92 ns; kic^−1 ([3]; water with 5% DMF as cosolvent): 5 ns; kisc^−1 ([3]; water with 5% DMF as cosolvent): 10 ns; Φic (internal conversion yield) ([3]; water with 5% DMF as cosolvent): 0.65
3 | 3,13-Dimethoxycarbonyl-2,12-bis[3,5-bis(3,6,9,12,15,18,21,24-octaoxahexacosanyl-26-amidomethyl)phenyl]-5-methoxy-8,8,18,18-tetramethylbacteriochlorin [II] | 373 | 0.79 | 750 | 24 | 0.42 | 369 | 0.75 | 751 | 26 | 0.40 | 756 | 27 | 760 | 31 | 0.11 | 0.32 | 3.02 ns | 27 | 5 | 9 | bathochromic shift in the Qy band relative to that for B2 [1]: ~25 nm; (Stokes) shift of Qy fluorescence maximum from Qy absorption peak ([2]; water): 8–9 nm; Φic (internal conversion yield) ([3]; DMF): 0.57; reduction of Φf in water vs DMF [3]: 29%; Φf (fluorescence quantum yield) ([3]; water with 5% DMF as cosolvent): 0.078; Φisc (intersystem crossing yield) ([3]; water with 5% DMF as cosolvent): 0.31; τS (lifetime of lowest singlet excited state) ([3]; water with 5% DMF as cosolvent): 2.96 ns; kf^−1 ([3]; water with 5% DMF as cosolvent): 38 ns; kic^−1 ([3]; water with 5% DMF as cosolvent): 5 ns; kisc^−1 ([3]; water with 5% DMF as cosolvent): 10 ns; Φic (internal conversion yield) ([3]; water with 5% DMF as cosolvent): 0.61
4 | 15-[4-(3-Carboxyethyl)phenyl]-3,13-dimethoxycarbonyl-2,12-bis[3,5-bis(3,6,9,12,15,18,21,24-octaoxahexacosanyl-26-amidomethyl)phenyl]-5-methoxy-8,8,18,18-tetramethylbacteriochlorin [B3] | 375 | 0.74 | 741 | 23 | 0.52 | 374 | 0.81 | 742 | 24 | 0.57 | 748 | 27 | 750 | 28 | 0.21 | 0.47 | 3.27 ns | 15 | 10 | 7 | bathochromic shift in the Qy band relative to that for B2 [1]: ~16 nm; (Stokes) shift of Qy fluorescence maximum from Qy absorption peak ([2]; water): 8–9 nm; Φic (internal conversion yield) ([3]; DMF): 0.32; reduction of Φf in water vs DMF [3]: 38%; Φf (fluorescence quantum yield) ([3]; water with 5% DMF as cosolvent): 0.13; Φisc (intersystem crossing yield) ([3]; water with 5% DMF as cosolvent): 0.45; τS (lifetime of lowest singlet excited state) ([3]; water with 5% DMF as cosolvent): 3.39 ns; kf^−1 ([3]; water with 5% DMF as cosolvent): 27 ns; kic^−1 ([3]; water with 5% DMF as cosolvent): 8 ns; kisc^−1 ([3]; water with 5% DMF as cosolvent): 8 ns; Φic (internal conversion yield) ([3]; water with 5% DMF as cosolvent): 0.42

Source: paper PMC5268740 (New journal of chemistry = Nouveau journal de chimie, 2016)
